{"source": "ChEMBL document CHEMBL2176961", "about": "“Discovery and pharmacological profile of new 1H-indazole-3-carboxamide and 2H-pyrrolo[3,4-c]quinoline derivatives as selective serotonin 4 receptor ligands” (J Med Chem, 2012)", "key": {"Rattus norvegicus [1]": {"test_system": "Rattus norvegicus", "experiment": "Antinociceptive effect in rat assessed as reduction in paw licking during second phase (10 to 40 mins) at 3 mg/kg, po administered 30 mins before formalin challenge by formalin test", "type": "functional, organism-based", "design": "dose 3 mg/kg"}, "Rattus norvegicus [2]": {"test_system": "Rattus norvegicus", "experiment": "Antinociceptive effect in rat assessed as reduction in paw licking during first phase (0 to 10 mins) at 3 mg/kg, po administered 30 mins before formalin challenge by formalin test", "type": "functional, organism-based", "design": "dose 3 mg/kg"}, "Rattus norvegicus [3]": {"test_system": "Rattus norvegicus", "experiment": "Antinociceptive effect in rat assessed as latency time for nocifensive response at 6 mg/kg, po measured 1 hr post dose by hot plate test (reference value: 3.3 +/- 0.15 secs)", "type": "functional", "how_it_was_run": "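Rats, single oral dose; dosed animals placed on a hot plate held at 56 0.2 °C. Latency to the first nocifensive response (licking, flinching, jumping) was timed by stopwatch 1 h after dosing, with a 30 s cut-off. The effect was also expressed as percent latency increase over vehicle-treated rats. Groups were compared by ANOVA with Dunnett's test.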"}}, "note": "Activity calls are given as the source filed them.", "data": [{"smiles": "CN1CC[C@]23c4c5ccc(O)c4O[C@H]2[C@@H](O)C=C[C@H]3[C@H]1C5", "note": "[MORPHINE]", "values": [{"measurement": "Activity", "setting": "Rattus norvegicus [1]", "value": "Active"}, {"measurement": "Activity", "setting": "Rattus norvegicus [2]", "value": "Active"}, {"measurement": "Time", "setting": "Rattus norvegicus [3]", "value": 5.3, "unit": "s"}]}]}
